High-throughput results (PubChem BioAssay)
TAAR1 antag = human TAAR1 antagonism. Q96RJ0. CHO RD-HGA16 TAAR1, Fluo-8 calcium fluorescence, antagonist. inhibition, % at 3 µM. 360,000 compounds, 1.5% hits;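 active means inhibition above a per-plate cutoff, the mean inhibition of test compounds on that plate plus 3 SD, cut at about 49% in these data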
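Test system – hTAAR1-expressing CHO RD-HGA16 cells, Gα16-coupled · Reagent – β-PEA at EC80 concentration, post-compound challenge · Compound dosing – 3 µM, single point · Timing – 140 s kinetic read after compound, 140 s after agonist · Detection – Fluo-8 intracellular calcium dye fluorescence, real-time kinetic reads · Control set – DMSO and EC80 PEA controls · Repeats – n of 1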
LANA-H2B inh = blocks KSHV LANA binding to histone H2A/H2B. cell-free LANA-H2A/H2B peptide, fluorescence polarization. inhibition, % (no concentration beside the values). 320,000 compounds, 0.6% hits. AID 2629; in the data active means inhibition mostly above about 10%, no sharp cut-off; inactive means mostly below about 6.7%
TAAR1 agonist = agonists of human TAAR1. activation, % at 3 µM. CHO RD-HGA16 TAAR1, Fluo-8 calcium fluorescence; vehicle wells 0%, saturating PEA agonist 100%. 360,000 compounds, 0.99% hits. Q96RJ0. AID 624467;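 active means activation above the mean activation of all test compounds in the run plus 3 SD, cut at about 38% in these data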
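Test system: RD-HGA16 (CHO) cells co-expressing Gα16 and hTAAR1 | Doses: Single dose, 3 µM | Schedule: 17-24 h seeding, 75 min 37 °C dye, 30 min RT | Evaluation: % activation from peak over basal fluorescence ratio, DMSO-to-PEA scaled | Technique: Kinetic Fluo-8 calcium fluorescence | Benchmarks: Low control DMSO, high control PEA (EC100)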
GPR7 antagonist = blocks human GPR7 receptor signaling; inhibition, % at 4.4 µM; GPR7-expressing cells, fluorescence antagonist assay; P48145; 290,000 compounds, 1.1% hits; in the data active means inhibition above about 16%, passing the limit was not always enough;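 further: cells stimulated with the agonist NPW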
Target sequence (P48145 whole entry, looked up): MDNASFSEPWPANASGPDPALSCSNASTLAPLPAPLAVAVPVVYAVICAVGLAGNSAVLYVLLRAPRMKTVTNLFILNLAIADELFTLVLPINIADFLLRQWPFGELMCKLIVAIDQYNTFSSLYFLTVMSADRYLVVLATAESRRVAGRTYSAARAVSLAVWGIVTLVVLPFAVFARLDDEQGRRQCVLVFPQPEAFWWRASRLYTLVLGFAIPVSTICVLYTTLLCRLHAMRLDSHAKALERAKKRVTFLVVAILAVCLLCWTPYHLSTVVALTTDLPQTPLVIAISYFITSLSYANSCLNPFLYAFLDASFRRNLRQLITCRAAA
TRPML3 agonist = human mucolipin-3 channel agonism | Q8TDD5 | 220,000 compounds, 0.29% hits | HEK293 TRPML3-YFP, Fluo-8 calcium fluorescence; 100% = the carbachol control signal | activation, % at 3 µM;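 active means activation above its plate's cutoff, the mean activation of the plate's test wells plus 3 SD, cut at about 12% in these data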
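system = HEK293 cells stably carrying human TRPML3-YFP | doses = one concentration, 3 µM nominal, 0.3% DMSO | timing = dye loading 1 h 37 °C then 30 min ambient, 125 s read | detection = Fluo-8 calcium dye fluorescence, ex 470-495, em 515-575 nm | benchmarks = high control carbachol 87 µM, low control DMSO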
TRPN1 ag = agonists of zebrafish TRPN1 channel; HEK293 zebrafish TRPN1-YFP, Fluo-8 calcium fluorescence; 100% = response to 87 µM carbachol; activation, % at 3 µM; 220,000 compounds, 0.18% hits; AID 1424;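 active means activation above its plate's cutoff, the mean activation of test wells on that plate plus 3 SD, cut at about 19% in these data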
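Control set: carbachol 87 µM as high control, DMSO as low control; system: HEK293 stable line with zebrafish TRPN1-YFP; read-out: % activation versus carbachol response; detection: intracellular calcium fluorescence with Fluo-8; doses: single test compound dose, 3 µM nominal, 0.3% DMSO; schedule: dye 1 h 37 °C plus 30 min RT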
nonsel antag count = nonselective antagonist in TAAR1 antagonist counter-screen; shares compounds with TAAR1 antag; counterscreen cell line, calcium fluorescence, antagonist mode; inhibition, % at 3 µM; 2,400 compounds, 77% hits; AID 651780; in the data active means inhibition above about 22%;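 further: CHO-Ga16 host cells stimulated with ATP at an EC80 level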
TAAR1 antag conf = confirmation of human TAAR1 antagonists. 2,400 compounds, 40% hits. inhibition, % at 3 µM. TAAR1-expressing cells, fluorescence antagonist read-out. shares compounds with TAAR1 antag; in the data active means inhibition above about 49%;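 further: CHO-Ga16 host cells challenged with agonist PEA near its EC80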
Ga16 ag counter = nonselective Ga16 agonism, counter-screen; shares compounds with TAAR1 antag; Ga16-expressing cells, calcium fluorescence, agonist counterscreen; activation, % at 3 µM; 2,400 compounds, 18% hits; in the data active means activation above about 12%
TAAR1 ag counter = TAAR1 agonism, antagonist counter-screen; shares compounds with TAAR1 antag; hTAAR1 cell line, fluorescence activation, agonist mode; activation, % at 3 µM; 2,400 compounds, 2% hits; AID 651955; in the data active means activation above about 37%;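 further: CHO cells stably expressing TAAR1 with calcium dye readout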
Large screens that a line does not name were inactive (follow-up assays come after a bar, where shown). Rows were chosen to be rich in hits. Some 3.4% of all compounds tested hit in one or more screens of this group.

O=C(CCN1C(=O)/C(=C/c2cccs2)SC1=S)Nc1cccc(O)c1	TAAR1 antag 72.4 (no result: TRPML3 agonist, TRPN1 ag) | nonsel antag count 46.7 | TAAR1 antag conf 60.3 | Ga16 ag counter 15.6 | TAAR1 ag counter inactive
O=C(O)C1C2C=CC(C2)C1C(=O)NCCCN1CCOCC1 (centres undefined)	none
C=C[C@@H]1c2ccccc2N(S(=O)(=O)c2ccc(C)cc2)[C@H](c2ccc(C(=O)OC)cc2)C1(C#N)C#N	none (no result: GPR7 antagonist, TRPML3 agonist, TRPN1 ag)
O=C(N/N=C/c1c[nH]c2ccc(Br)cc12)c1ccn(Cc2ccc(Cl)cc2)n1	TAAR1 antag 62.1 | nonsel antag count 23.9 | TAAR1 antag conf inactive | Ga16 ag counter inactive | TAAR1 ag counter inactive
Cc1ccccc1-c1cnc2c(c1)C(=O)N([C@H](C)CO)C[C@@H](C)[C@H](CN(C)C(=O)c1ccncc1)O2	none (no result: LANA-H2B inh, GPR7 antagonist, TRPML3 agonist, TRPN1 ag)
CC(=O)c1cccc(NC(=O)c2ccc(N(Cc3ccccc3C)S(C)(=O)=O)cc2)c1	TAAR1 antag 57 | nonsel antag count 37 | TAAR1 antag conf 50 | Ga16 ag counter 12 | TAAR1 ag counter inactive
Cc1ccc(C2CC2/C(=N/O)c2ccc(F)cc2)cc1 (centres undefined)	none (no result: TRPML3 agonist, TRPN1 ag)
CCCC#C/C(CCC)=C1\c2ccccc2C(=O)N1c1ccccc1	none (no result: LANA-H2B inh, GPR7 antagonist, TRPML3 agonist, TRPN1 ag)
Cc1ccc(CNC(=O)c2ccc(N3CCC4(CC3)CC(c3cccc(Br)c3)=NO4)c([N+](=O)[O-])c2)cc1	none (no result: GPR7 antagonist, TRPML3 agonist, TRPN1 ag)
CCOC(=O)N1CCC(N(CCCOC)C(=O)Nc2cccc(OC)c2)CC1	none
COc1cccc(N2CCN(CC(=O)NCc3ccccc3)CC2)c1	none (no result: TRPML3 agonist, TRPN1 ag)
Cc1cccc(CN2C(=O)[C@H]3Cc4c([nH]c5ccccc45)C(C)(C)N3C2=O)c1	TAAR1 antag 60.5 (no result: GPR7 antagonist, TRPML3 agonist, TRPN1 ag) | nonsel antag count 24.1 | TAAR1 antag conf inactive | Ga16 ag counter inactive | TAAR1 ag counter inactive
CC1=CN(S(=O)(=O)c2ccc(C)cc2)C[C@@H]2c3ccccc3N(S(=O)(=O)c3ccc(C)cc3)[C@H]12	none (no result: LANA-H2B inh, GPR7 antagonist, TRPML3 agonist, TRPN1 ag)
Cc1cc(NC(=O)c2cccnc2)ccc1NC(=O)c1cc2ccccc2o1	TAAR1 antag 56.7 (no result: TRPML3 agonist, TRPN1 ag) | nonsel antag count 22.1 | TAAR1 antag conf inactive | Ga16 ag counter inactive | TAAR1 ag counter inactive
COC(=O)[C@]12C[C@H](CC(=O)NCc3cccc(C(F)(F)F)c3)C(=O)N(CCC3=CCCCC3)C1=C[C@H](COCc1ccccc1)O[C@@H]2C	none (no result: LANA-H2B inh, GPR7 antagonist, TRPML3 agonist, TRPN1 ag)
CC(C)(C)c1ccc(C(=O)Nc2ccc(NC(=O)c3ccco3)cc2)cc1	TAAR1 antag 58 | nonsel antag count 22 | TAAR1 antag conf inactive | Ga16 ag counter inactive | TAAR1 ag counter inactive
COc1cccc(N2CCN(CC(=O)Nc3ccccc3C(=O)NCc3ccccc3)CC2)c1	TAAR1 antag 66 (no result: LANA-H2B inh, GPR7 antagonist, TRPML3 agonist, TRPN1 ag) | nonsel antag count 24 | TAAR1 antag conf 56 | Ga16 ag counter inactive | TAAR1 ag counter inactive
N#CC1=C(N)NC(SCC(=O)c2ccccc2)=C(C#N)C12CCCC2	TAAR1 antag 56 | nonsel antag count 34 | TAAR1 antag conf inactive | Ga16 ag counter 13 | TAAR1 ag counter inactive
Cc1noc(C)c1CSc1nc2ccccc2c(=O)n1-c1ccccc1	none
CC(=O)n1cc([C@@H]2C=C(C(=O)N3CCN(Cc4ccccc4)CC3)O[C@H](OCc3ccc(CO)cc3)C2)c2ccccc21	TAAR1 antag 52.1 | nonsel antag count inactive | TAAR1 antag conf inactive | Ga16 ag counter inactive | TAAR1 ag counter inactive
COCCn1c(SCC(=O)Nc2ccccc2OC)nc2c(oc3ccccc32)c1=O	TAAR1 antag 52 | nonsel antag count inactive | TAAR1 antag conf inactive | Ga16 ag counter inactive | TAAR1 ag counter inactive
